ALR H2O2 inh: inhibitors of human ALR sulfhydryl oxidase, primary screen, biochemical, H2O2 detection, HRP-luminol luminescence, single point; FAD-linked sulfhydryl oxidase ALR (Homo sapiens), P55789; 3.8% of 290,000 active; purified ALR, DTT oxidation; inhibition, % (no concentration beside the values);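 active = mean replicate inhibition above about 79%, with every replicate also reaching it, limit read from the data; inconclusive = only one of the two criteria met; inactive = mean below limit and not every replicate reaching it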
Target sequence (P55789 whole entry, looked up): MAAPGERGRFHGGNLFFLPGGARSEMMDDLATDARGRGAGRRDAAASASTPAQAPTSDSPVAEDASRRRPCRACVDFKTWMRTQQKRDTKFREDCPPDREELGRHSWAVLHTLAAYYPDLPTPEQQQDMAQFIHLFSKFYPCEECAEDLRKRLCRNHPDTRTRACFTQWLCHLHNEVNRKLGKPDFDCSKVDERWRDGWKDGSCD
PREPL inhibitor: PREPL enzyme inhibitors, primary screen, biochemical, fluorescence polarization. Prolyl endopeptidase-like (Homo sapiens), Q4J6C6. 0.68% of 320,000 active. recombinant PREPL, fluorescence polarization activity-based probe. inhibition, % at 5.96 µM; in the data active = inhibition above about 43%;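 also: 0% = enzyme with DMSO and 100% = wells lacking enzyme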
Rin1-Abl PPI inh: inhibitors of Rin1-Abl protein binding, primary screen, biochemical, TR-FRET. inhibition, % at 7.35 µM. 0.4% of 360,000 active. AID 588664, 2011; in the data active = inhibition above about 5%, passing the limit was not always enough
RBBP9 inh: human RBBP9 inhibitors, primary screen, biochemical, fluorescence polarization, FP-Rh probe, HTS; Serine hydrolase RBBP9 (Homo sapiens), O75884; recombinant RBBP9; inhibition, % at 7.94 µM; 0.2% of 220,000 active; AID 1515, 2009;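 active = inhibition above the campaign mean of all tested compounds plus 3 SD, cut at about 14% in these data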;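 also: plate controls were DMSO wells with RBBP9 for no effect and wells lacking RBBP9 protein for full effect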
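Test system: recombinant human RBBP9; Timing: 30 min then 45 min, 25 °C; Detection: fluorescence polarization; Control set: RBBP9 with DMSO as uninhibited control, no-protein wells as full inhibition; Compound dosing: one concentration, 7.94 µM nominal, 0.794% DMSO; Probe or stimulus: FP-Rh activity-based probe, 375 nM before mixing.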
UBC13 inh: UBC13 polyubiquitin chain formation inhibitors, primary screen, biochemical, TR-FRET, uHTS; Ubiquitin-conjugating enzyme E2 N (Homo sapiens), P61088; inhibition, % at 20 µM; 0.47% of 330,000 active; AID 485273, 2010; in the data active = inhibition above about 45%, passing the limit was not always enough; inconclusive = no clear call, values can overlap the other calls
Target sequence (P61088 whole entry, looked up): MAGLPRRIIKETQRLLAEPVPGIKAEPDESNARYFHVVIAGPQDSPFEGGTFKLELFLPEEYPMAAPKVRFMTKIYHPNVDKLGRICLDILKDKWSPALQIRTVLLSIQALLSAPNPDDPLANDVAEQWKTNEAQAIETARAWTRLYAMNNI
SUMO HTRF inh: inhibitors of in vitro SUMOylation cascade, primary screen, biochemical, HTRF, uHTS | SUMO-conjugating enzyme UBC9 (Homo sapiens), P63279 | HTRF SUMOylation assay, SAE1/SAE2 + UBC9 | inhibition, % at 35 µM | 0.36% of 290,000 active | AID 2006, 2009; in the data active = inhibition above about 50%, passing the limit was not always enough; inconclusive = no clear call, values can overlap the other calls
Target sequence (P63279 whole entry, looked up): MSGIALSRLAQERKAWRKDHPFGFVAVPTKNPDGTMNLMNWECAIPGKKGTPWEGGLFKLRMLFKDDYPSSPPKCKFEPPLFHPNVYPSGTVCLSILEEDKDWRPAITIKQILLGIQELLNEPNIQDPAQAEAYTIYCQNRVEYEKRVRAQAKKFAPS
An asterisk follows results filed as active; ? = inconclusive; . = not tested or not shown. Most compounds without a hit are left out; they make up all but 4.3% or so of the library.

SMILES | ALR H2O2 inh | PREPL inhibitor | Rin1-Abl PPI inh | RBBP9 inh | UBC13 inh | SUMO HTRF inh
CCOc1ccccc1NC(=S)N1CCN(c2ccccc2)CC1 | 98* | 15 | -2 | . | 2 | -2
c1ccc(Cn2nnc3ccccc32)cc1 | -3 | -6 | -2 | . | -3 | 17
COC(=O)c1cc(CSC(=N)N)ccc1OCCC(C)C | 99* | 17 | 2 | -6 | 29 | 20
Cc1cc(C)c(C(=O)C(C)OC(=O)c2ccc(Cl)nc2)cc1C (stereo unspecified) | 2 | -7 | -2 | . | 2 | 0
Clc1ccc(N/N=C/c2ccncc2)cc1Cl | 98* | 5 | -2 | -5 | 9 | -7
Cc1cccc(-c2nc(CS(=O)CC(=O)N3CCN(C)CC3)c(C)o2)c1 (stereo unspecified) | 99* | 3 | 1 | 0 | -5 | 18
CN(Cc1ccccc1)C(=O)c1[nH]cnc1C(=O)N[C@@H](Cc1ccccc1)C(=O)OC(C)(C)C | 2 | -6 | 3 | . | -5 | -9
Cc1ccc(/C(N)=N/OC(=O)c2cccs2)cc1 | 86* | 2 | 4 | -8 | 3 | -2
c1ccc(Nc2ccccn2)cc1 | -15 | 0 | 2 | -5 | 1 | 7
CC(C)(C)c1nc(SCC(=O)Nc2nc3c(s2)CCCC3)c2ccccc2n1 | -37 | 9 | -1 | -5 | -11 | -20
O=C1NN(c2ccccc2)C(=O)/C1=C\c1ccccc1OCC(=O)N1CCOCC1 | 99* | 24 | 0 | -4 | -10 | 25
CC[C@@]1(c2cccc(C)c2)C(=O)N(C(=O)OC)N1C(=O)OC | 83* | 7 | 3 | . | -6 | 4
Cc1ccc(-c2nc(CS(=O)CC(=O)N3CCN(c4ccc(F)cc4)CC3)c(C)o2)cc1 (stereo unspecified) | 99* | -28 | 5 | . | 4 | 2
COc1ccc(CNn2c(-c3cccc(C)c3)nc3ccccc3c2=O)cc1OC | -13 | 7 | 0 | -1 | -7 | -2
COc1ccc(N2CCN(CC(=O)N3N=CCC3c3ccccc3)CC2)cc1 (stereo unspecified) | 84* | 0 | 2 | 1 | -9 | -28
Cc1nn(Cc2ccc(Cl)cc2)c(C)c1NC(=O)CSc1nc2c(c(C(F)(F)F)n1)CCc1ccccc1-2 | 98* | 5 | 0 | 4 | -13 | 28
CCN(C[C@H]1N[C@@](C)(C(=O)OC)[C@H]2C(=O)N(C)C(=O)[C@@H]12)C(=O)Nc1ccc(OC)cc1 | . | 10 | -2 | . | 0 | .
CC1CCCC(N2CCN(S(=O)(=O)c3ccccc3)CC2)C1 (stereo unspecified) | 1 | 3 | 2 | . | 2 | 23
CCOC(=O)C[C@H]1c2ccccc2S(=O)(=O)N1c1cccc(OC)c1 | 1 | 4 | 3 | . | -5 | .
COc1cc2c(cc1O)CC[C@@H]1[C@@H]2CC[C@]2(C)[C@@H](O)CC[C@@H]12 | 99* | 3 | -2 | 1 | 0 | -1
C#CCn1c(=NC(=O)CSCC(=O)N2CCOCC2)sc2ccccc21 | 96* | 6 | -2 | 1 | 5 | 11
COc1cc(-c2nc3ccccc3nc2-c2ccc(O)c(OC)c2)ccc1O | 99* | -6 | -1 | . | -2 | 1
COc1cccc(-c2nc(SCC(=O)Nc3nc(-c4ccccc4)c(C)s3)[nH]c(=O)c2C#N)c1 | 99* | -17 | 0 | -13 | -18 | .
Nc1ccc(-c2nc3c(ccc4ccccc43)[nH]2)cc1 | 99* | 13 | -4 | . | 2 | 36
COc1ccc(OCc2nnc(SCC(=O)Nc3ccccc3Cl)o2)cc1 | -4 | -7 | 1 | . | 1 | 8
SMILES | ALR H2O2 inh | PREPL inhibitor | Rin1-Abl PPI inh | RBBP9 inh | UBC13 inh | SUMO HTRF inh
CC(C)C(CCN1C(=O)c2ccccc2C1=O)c1ccco1 (stereo unspecified) | 90* | -9 | -3 | 10 | -6 | 17
CN(C)c1ccc(C(=O)NC2(N3CCC3=O)CCCC2)cc1 | 100* | 24 | 1 | -2 | -6 | 0
Cn1cc(CNC(=O)C23CC4CC(CC(C4)C2)C3)cn1 | -4 | 6 | 2 | -6 | -10 | -23
COc1ccc(CCC(=O)N2CCCC(Nc3ccccc3)C2)cc1OC (stereo unspecified) | 98* | 2 | -1 | . | -7 | 19
C=CCc1c(C)nc2c(C)cccc2c1SC(=N)N | 100* | -12 | -4 | 8 | 3 | -4
CC(=O)Nc1ccc(C2=NN(c3ccccc3)C(c3ccccc3)C2)cc1 (stereo unspecified) | 96* | 9 | 0 | . | 11 | 7
NC(N)=N/N=C/c1ccc(OCc2ccccc2Cl)cc1 | 0 | 14 | -6 | -8 | 74* | -7
COC(=O)c1[nH]c(=O)c2ccccc2c1OCc1ccccc1 | . | -5 | 1 | -5 | -1 | 20
O=C(C1=C[C@H](c2ccc(C(F)(F)F)cc2)C[C@H](OCc2ccc(CO)cc2)O1)N1CCCCCCC1 | -4 | 36 | 1 | -5 | -1 | -8
Cc1noc(NS(=O)(=O)c2ccc(NC(=O)CSc3nnc(-c4ccccc4)n3C3CCCCC3)cc2)c1C | 98* | 13 | -3 | -9 | 5 | 12
CCc1noc(C)c1C(=O)N1CCCC(Nc2cccc(F)c2)C1 (stereo unspecified) | . | . | 1 | . | . | .
CCOC(=O)Cn1cnc(C)c1 | . | . | 2 | . | . | .
Cc1ccc(S(=O)(=O)N2C[C@H]3C(=O)C[C@@H]4C(=O)N(c5ccccc5)C(=O)[C@@H]4[C@@H]3C[C@H]2c2cccs2)cc1 | . | . | 1 | . | . | .
Cc1ccc(S(=O)(=O)N2CCN(CC(=O)N/N=C\c3ccc(O)c(O)c3)CC2)cc1 | 99* | 10 | -3 | -7 | 5 | 10
Cc1ccc(OCCCNC2CCCC2)cc1 | -7 | 0 | 1 | -6 | -7 | -10
C=CCn1c(N)cc(=O)nc1SCC(=O)Nc1ccc(C)cc1 | 99* | -10 | -1 | -11 | -2 | -2
C=CCn1c(CNC(=O)c2cccs2)nnc1SCC(=O)c1ccc(Br)cc1 | 86* | -34 | -4 | 1 | -1 | 0
OC(COCc1cccs1)CN1CCN(c2ccccc2Cl)CC1 (stereo unspecified) | 0 | 4 | -2 | -4 | -13 | -3
O=C(O)c1ccccc1OCCOc1ccccc1C(=O)O | -1 | 11 | 1 | -3 | -4 | -16

Screening results as filed in PubChem.
